Test results: ChEMBL document CHEMBL1129236, “Synthesis and structure-activity relationships of phenylenebis(methylene)-linked bis-tetraazamacrocycles that inhibit human immunodeficiency virus replication. 2. Effect of heteroaromatic linkers on the activity of bicyclams” (J Med Chem, 1996)

Test system: Human immunodeficiency virus 2
Assay: Effective concentration against HIV-2(ROD) replication in MT-4 cells
Type: functional, organism-based
Conditions: Human immunodeficiency virus 2, MT4
Procedure, shortened: (§1)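 MT-4 cells were infected with HIV-1 (III_B) or HIV-2 (ROD) at MOI 0.01 (100 CCID₅₀), or mock-infected, run in parallel. Cells were exposed to various compound concentrations and grown 5 days, then viable cells were counted by MTT colorimetry. EC₅₀ protects 50% of infected cells from cytopathicity; CC₅₀ cuts mock-infected viability by 50%. Values are averages of several experiments.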

Compound	EC50 [nM]
c1cc(CN2CCCNCCNCCCNCC2)cc(CN2CCCNCCNCCCNCC2)n1	16400
c1cc(CN2CCCNCCNCCCNCC2)ncc1CN1CCCNCCNCCCNCC1	2190
c1nc(CN2CCCNCCNCCCNCC2)cnc1CN1CCCNCCNCCCNCC1	106000
O=C(O)c1cc(CN2CCCNCCNCCCNCC2)ccc1CN1CCCNCCNCCCNCC1	> 200000
O=C(O)c1cc(CN2CCCNCCNCCCNCC2)cc(CN2CCCNCCNCCCNCC2)c1	> 203000
c1ccc2c(CN3CCCNCCNCCCNCC3)cc(CN3CCCNCCNCCCNCC3)nc2c1	4270
COC(=O)c1cc(CN2CCCNCCNCCCNCC2)ccc1CN1CCCNCCNCCCNCC1	590
Nc1cc(CN2CCCNCCNCCCNCC2)ccc1CN1CCCNCCNCCCNCC1	93.4

Results, then the compound that gave them:

EC50 [nM]	Compound
20	c1ccc(-c2cc(CN3CCCNCCNCCCNCC3)cc(CN3CCCNCCNCCCNCC3)n2)cc1
17.4	c1ncc(CN2CCCNCCNCCCNCC2)nc1CN1CCCNCCNCCCNCC1
65.4	c1cc(CN2CCCNCCNCCCNCC2)nc(CN2CCCNCCNCCCNCC2)c1
71	c1ncc(CN2CCCNCCNCCCNCC2)cc1CN1CCCNCCNCCCNCC1
39	Nc1cc(CN2CCCNCCNCCCNCC2)cc(CN2CCCNCCNCCCNCC2)c1
78.6	c1ccc2c(CN3CCCNCCNCCCNCC3)cc(CN3CCCNCCNCCCNCC3)cc2c1
5.9	c1cc(CN2CCCNCCNCCCNCC2)ccc1CN1CCCNCCNCCCNCC1 [PLERIXAFOR]

Test system: MT4
Assay: Concentration required to reduce the viability of mock infected cells by 50%
Type: functional
Conditions: Homo sapiens
Procedure, shortened: as §1

Compound	CC50 [µM]
c1cc(CN2CCCNCCNCCCNCC2)cc(CN2CCCNCCNCCCNCC2)n1	17
c1ccc(-c2cc(CN3CCCNCCNCCCNCC3)cc(CN3CCCNCCNCCCNCC3)n2)cc1	> 203
c1ncc(CN2CCCNCCNCCCNCC2)nc1CN1CCCNCCNCCCNCC1	> 203
c1cc(CN2CCCNCCNCCCNCC2)ncc1CN1CCCNCCNCCCNCC1	18
c1nc(CN2CCCNCCNCCCNCC2)cnc1CN1CCCNCCNCCCNCC1	> 203
c1cc(CN2CCCNCCNCCCNCC2)nc(CN2CCCNCCNCCCNCC2)c1	> 409
c1ncc(CN2CCCNCCNCCCNCC2)cc1CN1CCCNCCNCCCNCC1	> 395
c1cc(CN2CCCNCCNCCCNCC2)cc(CN2CCCNCCNCCCNCC2)c1	> 421
O=C(O)c1cc(CN2CCCNCCNCCCNCC2)ccc1CN1CCCNCCNCCCNCC1	> 200
O=C(O)c1cc(CN2CCCNCCNCCCNCC2)cc(CN2CCCNCCNCCCNCC2)c1	> 200
c1ccc2c(CN3CCCNCCNCCCNCC3)cc(CN3CCCNCCNCCCNCC3)nc2c1	> 419
COC(=O)c1cc(CN2CCCNCCNCCCNCC2)ccc1CN1CCCNCCNCCCNCC1	> 198
c1ccc(-c2cc(CN3CCCNCCNCCCNCC3)cc(CN3CCCNCCNCCCNCC3)c2)cc1	> 198
Nc1cc(CN2CCCNCCNCCCNCC2)cc(CN2CCCNCCNCCCNCC2)c1	> 194
c1ccc2c(CN3CCCNCCNCCCNCC3)cc(CN3CCCNCCNCCCNCC3)cc2c1	207
Nc1cc(CN2CCCNCCNCCCNCC2)ccc1CN1CCCNCCNCCCNCC1	> 179
c1cc(CN2CCCNCCNCCCNCC2)ccc1CN1CCCNCCNCCCNCC1 [PLERIXAFOR]	> 421

Test system: not listed separately
Assay: pKa was reported
Type: physicochemical
Conditions: not given
Procedure, shortened: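 Potentiometric titration: a 0.1 mM aqueous solution with 4 equiv HClO₄ at 25 °C, I = 0.1 M (NaClO₄), was titrated with 0.1 M NaOH. The electrode was calibrated with pH 4.00 and 7.00 buffers. UV spectra (400–200 nm, 1 cm path) were also taken at 0.17 mM across pH 1–7, with pH set by HClO₄ in 0.1 M NaClO₄.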

pKa	Compound
< 3	c1ccc(C2CCNCCNCCCNCCN2)nc1 (centres undefined)
5.32	c1ccc(CCC2CNCCNCCCNCCNC2)nc1
3.6	Oc1cccnc1C1CCNCCNCCCNCCN1 (centres undefined)

Test system: Human immunodeficiency virus 1
Assay: Effective concentration against HIV-1(IIIB) replication in MT-4 cells
Type: functional, organism-based
Conditions: Human immunodeficiency virus 1, MT4
Procedure, shortened: as §1

Compound	EC50 [nM]
c1cc(CN2CCCNCCNCCCNCC2)cc(CN2CCCNCCNCCCNCC2)n1	16400
c1cc(CN2CCCNCCNCCCNCC2)ncc1CN1CCCNCCNCCCNCC1	908
c1nc(CN2CCCNCCNCCCNCC2)cnc1CN1CCCNCCNCCCNCC1	139000
O=C(O)c1cc(CN2CCCNCCNCCCNCC2)ccc1CN1CCCNCCNCCCNCC1	> 200000
O=C(O)c1cc(CN2CCCNCCNCCCNCC2)cc(CN2CCCNCCNCCCNCC2)c1	> 203000
c1ccc2c(CN3CCCNCCNCCCNCC3)cc(CN3CCCNCCNCCCNCC3)nc2c1	3770
COC(=O)c1cc(CN2CCCNCCNCCCNCC2)ccc1CN1CCCNCCNCCCNCC1	682
Nc1cc(CN2CCCNCCNCCCNCC2)ccc1CN1CCCNCCNCCCNCC1	187

The next lines start with the values.

EC50 [nM]	Compound
39.8	c1ccc(-c2cc(CN3CCCNCCNCCCNCC3)cc(CN3CCCNCCNCCCNCC3)n2)cc1
26.1	c1ncc(CN2CCCNCCNCCCNCC2)nc1CN1CCCNCCNCCCNCC1
24.5	c1cc(CN2CCCNCCNCCCNCC2)nc(CN2CCCNCCNCCCNCC2)c1
31.6	c1ncc(CN2CCCNCCNCCCNCC2)cc1CN1CCCNCCNCCCNCC1
46.8	Nc1cc(CN2CCCNCCNCCCNCC2)cc(CN2CCCNCCNCCCNCC2)c1
157	c1ccc2c(CN3CCCNCCNCCCNCC3)cc(CN3CCCNCCNCCCNCC3)cc2c1
